Source: PubChem
Most compounds without a hit are left out; they make up all but 8.8% or so of the library.
M1 antag = antagonists of rat M1 muscarinic receptor | B-score at 10 µM | actives 3.4% (n = 64,000) | P08482 | CHO-M1 cells, Fluo-4 calcium, ACh EC80 antagonist mode; stronger effect = lower value;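 active means calcium fluorescence response, raw or row-and-column corrected B-score, differing from the plate sample mean either way at a set confidence level, mostly lower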
M1 agonist = M1 muscarinic receptor agonism | CHO-M1 cells, Fluo-4 calcium fluorescence, agonist mode; stronger effect = higher value | actives 3% (n = 64,000) | B-score at 10 µM;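 active means fluorescence rise, raw or as B-score row- and column-corrected plate score, outside the 99.7% band of its plate's samples, either direction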
RORa activator = activates the human nuclear receptor RORA; P35398; CHO-K1 Gal4-RORA LBD luciferase reporter, luminescence; percent increase over mock-subtracted basal signal; activation, % at 10 µM; actives 1.5% (n = 65,000); AID 560;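 active means activation above the mean of all tested compounds plus 3 SD, cut at about 49% in these data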;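 further: 0% = DMSO-treated RORA cells and 100% = added signal equal to DMSO minus mock-transfected cells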
SF-1 act = SF-1 (human) activation. CHO-K1 Gal4-SF-1 LBD luciferase reporter; % increase over DMSO SF-1-specific signal. activation, % at 10 µM. actives 1.9% (n = 65,000). AID 522;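 active means activation above the mean activation of all tested compounds plus 3 SD, cut at about 50% in these data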
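Assay system: CHO-K1 cells co-transfected with Gal4 DBD–human SF-1 LBD, 5xGal4 luciferase reporter; doses: 10 µM only; incubation: 20 h compound exposure at 37 °C after 1 h cell settling; signal: luciferase light emission; evaluation: percent activation versus DMSO; repeats: one test per compound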
S1P3 ag = agonists of human S1P3 receptor | Q99500 | S1P3 NFAT-BLA reporter cells, agonism, FRET ratio; relative to 1 µM S1P, basal subtracted | activation, % at 4.5 µM | actives 0.1% (n = 60,000);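 active means activation above the screen-wide mean plus 3 SD, cut at about 4.5% in these data, passing the limit was not always enough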
Target sequence (Q99500 whole entry, looked up): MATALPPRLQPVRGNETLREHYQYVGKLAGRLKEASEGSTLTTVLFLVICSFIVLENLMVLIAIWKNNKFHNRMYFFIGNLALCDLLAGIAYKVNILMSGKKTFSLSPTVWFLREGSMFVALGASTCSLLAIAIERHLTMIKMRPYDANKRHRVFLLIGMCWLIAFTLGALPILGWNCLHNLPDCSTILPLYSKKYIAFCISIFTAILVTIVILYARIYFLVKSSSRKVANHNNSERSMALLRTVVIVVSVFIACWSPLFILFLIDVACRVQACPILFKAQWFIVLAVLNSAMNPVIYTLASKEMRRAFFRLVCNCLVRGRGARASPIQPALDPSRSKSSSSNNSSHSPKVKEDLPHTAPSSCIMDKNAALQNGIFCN
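Assay system: CHO cells stably expressing human S1P3, Gα16 and NFAT-β-lactamase reporter. Timing: overnight plating, 4 h compound 37 °C, 2 h substrate RT. Signal: β-lactamase FRET emission ratio 460/535 nm. Measure: percent activation versus median 1 µM S1P response, basal-subtracted, per plate. Repeats: primary screen single test, confirmation screen in triplicate.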
S1P1 ag pot = agonists and agonism potentiators of human S1P1 receptor. activation, % at 9.5 µM. P21453. actives 0.57% (n = 56,000). AID 449. S1P1 CRE-bla cells, forskolin, beta-lactamase FRET, potentiator mode; S1P1 agonist co-added at EC20, 2 nM; 100% = saturating reference agonist, 0% = basal;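 active means activation above a cutoff set at the mean activation of all tested compounds plus 3 SD, cut at about 54% in these data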;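 further: forskolin at 4 µM as EC80 and the EC20 agonist is SEW2871; 100% = SEW2871 at its EC100 plus forskolin at EC80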
M1 antag conf = confirmation of rat M1 muscarinic receptor antagonists; shares compounds with M1 antag; CHO-M1 cells, Fluo-4 calcium, ACh EC80 antagonism; stronger effect = lower value; calcium response (max-min fluorescence) at 10 µM; actives 43% (n = 1,700);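 active means calcium response below the same-plate mean of wells given acetylcholine alone at its 80%-effect dose, minus 3 SD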;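 further: raw fluorescence intensity difference in arbitrary instrument units and not normalized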
mGluR4 antag = mGluR4 (human) activity, M1 antagonist secondary assay. shares compounds with M1 antag. CHO-mGluR4 calcium flux, Fluo-4 fluorescence, glutamate EC80; stronger effect = lower value. fluorescence response (max-min) at 10 µM. actives 0.9% (n = 1,700). AID 678;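 active means fluorescence response below the plate's average for near-maximal glutamate wells, less 3 SD of those wells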;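 further: raw unnormalized fluorescence span taken in the window right after glutamate addition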
Active calls of the source: *; x = no result given.

SMILES	M1 antag	M1 agonist	RORa activator	SF-1 act	S1P3 ag	S1P1 ag pot	M1 antag conf	mGluR4 antag
O=C(NC1CC2CCC(C1)N2C(=O)NCc1ccccc1)C1CC1 (stereo not given)	-2.2*	0.03	4	10	0	-14	419*	241
O=C1CC(N2CCC(c3nc4ccccc4s3)CC2)C(=O)N1 (stereo not given)	-1.7*	0.048	-4	3	-1	-10	664	183
Cc1sc2ncnc(SCC(=O)N3CCCC3=O)c2c1C	-4.3*	-1.4	-8	-6	-1	-10	651	262
O=C(NCc1cccs1)c1cnn2cccnc12	0.44	1.5	-10	3	-1	12	x	x
NC(=O)C1CCN(S(=O)(=O)c2cccc(S(=O)(=O)N3CCCCC3)c2)CC1	0.81	0.31	-2	10	0	-1	x	x
O=C(CSc1nnc2c(Cl)cc(C(F)(F)F)cn12)Nc1ccc2c(c1)OCO2	-1.2	-0.48	-7	-14	x	x	x	x
Cc1ccc(C)c(N2CCN(S(=O)(=O)c3ccc4c(c3)CCC(=O)N4)CC2)c1	1.3	2	-2	-7	0	5	x	x
COc1ccc(/C=N\n2nnc3ccccc32)cc1	-0.0036	0.012	-74	-70	0	29	x	x
CC(C)COC(=O)Nc1ccccc1C(=O)N1CCOCC1	0.11	-0.031	-30	4	-1	-12	x	x
COC(=O)c1ccc(C2c3c(n[nH]c3C)C(=O)N2c2ccc(C)cc2)cc1 (stereo not given)	-1*	-0.52	-4	-21	-1	-16	450*	206
CC(CCN(C)C)OC(=O)c1ccc(C(C)c2ccccc2)o1 (stereo not given)	-4.4*	0.25	-15	-21	-1	-11	349*	223
Cc1ccc(-c2noc(CCC(=O)Nc3ccc4c(c3)OCO4)n2)cc1	0.85	-0.8	-11	-18	0	-7	x	x
CCOc1ccc(-c2nc(=S)[nH][nH]2)cc1	-5.2*	1.5	26	34	-1	5	638	242
COCc1cc(=O)n2[nH]c(-c3ccccc3)cc2n1	0.28	-0.35	22	30	0	-25	x	x
CC(C)(C)NC(=O)c1ccc2c(c1)N(CC(=O)N1CCN(c3ccccc3F)CC1)C(=O)C(C)(C)O2	-0.16	1.5	1	13	-1	12	x	x
N=c1c2c(-c3ccccc3)c(-c3ccccc3)n(Cc3ccco3)c2ncn1CCN1CCOCC1	-7.2*	-1.1	30	3	0	-2	360*	252
COc1cccc(CC(=O)NCC2COc3ccccc3O2)c1OC (stereo not given)	-12*	0.34	-5	-10	0	-6	701	230
CC(C)OC(=O)CSc1nnc(-c2ccc(O)cc2)n1Cc1ccccc1	-3.3*	0.0028	-9	12	1	-5	648	237
CCOC(=O)CN(C(=O)CSc1nnc(-c2ccncc2)n1CCCN(C)C)c1ccccc1	-1.4*	0.28	5	6	-1	-5	611	249
CN(C)c1oc(-c2cccs2)nc1C#N	-0.041	-0.72	-20	0	-2	-8	x	x
CCOC(=O)C1CCCN(CC(=O)Nc2c(C(=O)OC)[nH]c3ccccc23)C1 (stereo not given)	-5.8*	-0.11	10	13	0	-5	552*	147
CCCN(CCC)CCNC(=O)C(NS(=O)(=O)c1ccc2c(c1)CCC(=O)N2)c1ccccc1 (stereo not given)	-1.9	0.69	0	-11	-1	-8	x	x
Cc1ccc(NC(=O)c2ccco2)c(NC(=O)c2cccs2)c1	-3.9*	0.068	-13	-3	0	5	534	206
O=C1CCC(=O)N1CN(Cc1ccco1)CN1C(=O)CCC1=O	0.59	-0.14	-27	1	-1	-22	x	x
CN1CCc2c(sc3ncn4nc(-c5ccccc5O)nc4c23)C1	-3.7*	-0.13	-7	5	-1	21	353*	248
